Experimental data: ChEMBL document CHEMBL1137702, “Identification of hydrolytically stable and selective P2Y(1) receptor agonists” (Eur J Med Chem, 2009); call rule not given here
Blank lines part the entries; values can stand above or below the compound they belong to.

Assays:
P2Y purinoceptor 1 [1] = target: T1, P2Y purinoceptor 1 (Meleagris gallopavo, UniProt P49652); assay: Antagonist activity at turkey P2Y1 receptor expressed in human 1321N1 cells assessed as inhibition of 2-MeS-ADP-induced increase in intracellular calcium concentration by dual-excitation spectrofluorimetric analysis; assay type: functional, cell-based
How it was run: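 Fura-2-loaded suspensions of stably transfected 1321N1 cells were assayed at 37 °C in HEPES-buffered saline pH 7.4 with 1 mM Ca2+ and Mg2+. […] [Ca2+]i was read by dual-excitation spectrofluorometry.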

[2] = Dissociation constant, pKa of the compound; assay type: physicochemical
P2Y purinoceptor 1 [3] = target: P2Y purinoceptor 1 (Rattus norvegicus, UniProt P49651); assay: Agonist activity at rat pancreas P2Y1 receptor assessed as enhancement of insulin secretion; assay type: functional
[4] = Chemical stability assessed as hydrolysis half life at pH 1.4 by 31P NMR analysis; assay type: physicochemical; details: buffer
[5] = Stability after 100 mins by HPLC-MS analysis in presence of calf intestine alkaline phosphatase; assay type: ADME; details: cattle, isolated protein
[6] = Chemical stability at physiological pH at 37 deg C assessed as hydrolysis half life by 31P NMR analysis; assay type: physicochemical
alkaline phosphatase = assay: Stability assessed as drug remaining after 12 mins by HPLC-MS analysis in presence of calf intestine alkaline phosphatase; assay type: ADME; details: cattle, read-out: Stability
Serum [7] = assay: (§1) Metabolic stability in human serum assessed as hydrolysis half life at 40 mM measured for 6 days by HPLC; assay type: ADME, cell-free; details: 144 h, 40000 µM
P2Y purinoceptor 6 = P2Y purinoceptor 6 (Rattus norvegicus, UniProt Q63371); assay: Agonist activity at rat P2Y6 receptor expressed in human 1321N1 cells assessed as increase in intracellular calcium concentration by dual-excitation spectrofluorimetric analysis; assay type: functional, cell-based
How it was run: (§2)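 1321N1 astrocytoma cells stably expressing the receptor (turkey P2Y1, human P2Y2, human P2Y4, rat P2Y6) were grown with G-418 selection. Fura-2-loaded cell suspensions were exposed at 37 °C in 10 mM HEPES-buffered saline pH 7.4 with 1 mM CaCl2 and 1 mM MgCl2. Peak [Ca2+]i rise was measured over a range of concentrations to derive EC50.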

[8] = target: T2, Ectonucleoside triphosphate diphosphohydrolase 1 (Bos taurus) (UniProt O18956); assay: Activity of bovine spleen NTPDase 1 assessed as drug hydrolysis at 100 uM after 7 mins by malachite green colorimetric assay relative to ATP; assay type: tissue-based; set-up: scale not given: the % may be the effect or the level left
T2 sequence (whole entry): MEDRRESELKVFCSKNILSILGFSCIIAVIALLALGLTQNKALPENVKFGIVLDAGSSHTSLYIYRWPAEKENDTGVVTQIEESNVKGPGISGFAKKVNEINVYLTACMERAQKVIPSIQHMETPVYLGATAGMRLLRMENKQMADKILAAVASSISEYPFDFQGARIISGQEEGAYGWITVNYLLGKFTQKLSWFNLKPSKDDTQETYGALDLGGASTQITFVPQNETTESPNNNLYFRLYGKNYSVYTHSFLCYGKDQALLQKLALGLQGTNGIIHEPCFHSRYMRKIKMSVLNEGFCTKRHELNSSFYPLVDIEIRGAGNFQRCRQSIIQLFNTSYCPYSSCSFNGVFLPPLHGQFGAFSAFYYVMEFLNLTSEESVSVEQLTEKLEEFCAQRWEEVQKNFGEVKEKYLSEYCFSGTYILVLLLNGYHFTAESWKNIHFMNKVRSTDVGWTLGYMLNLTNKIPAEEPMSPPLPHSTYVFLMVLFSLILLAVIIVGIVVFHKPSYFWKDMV

[9] = target: P2Y purinoceptor 1 (Rattus norvegicus) (UniProt P49651); assay: Agonist activity at rat pancreas P2Y1 receptor assessed as enhancement of insulin secretion relative to basal level; assay type: functional
[10] = Stability at 77 ug/ml after 30 mins by HPLC in presence of calf intestine alkaline phosphatase; assay type: ADME; details: cattle, isolated protein, 0.5 h
[11] = Chemical stability assessed as hydrolysis half life at 1.6 mg at pH 1.4 measured at 7 to 17 hrs interval for 5 days by HPLC-MS analysis; assay type: physicochemical
How it was run: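 1.6 mg in 0.2 M HCl/KCl buffer with pH brought to 1.4, held at 37 °C. Sampled at 7–17 h intervals for 5 days by HPLC-ESI-MS on C18 with TEAA/MeOH gradient. Peak area versus time was fit to pseudo-first-order decay for t1/2.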

P2Y purinoceptor 1 [12] = target: T1, P2Y purinoceptor 1; assay: Agonist activity at turkey P2Y1 receptor expressed in human 1321N1 cells assessed as increase in intracellular calcium concentration by dual-excitation spectrofluorimetric analysis; assay type: functional, cell-based
[13] = as §1; assay type: ADME, cell-free
Serum [14] = assay: Metabolic stability in human serum assessed as hydrolysis half life at 0.25 mM measured for 18 hrs by HPLC; assay type: ADME, cell-free; details: 250 µM
How it was run: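 Serum from healthy-donor whole blood (12 h at 4 °C, spun 1500 × g for 15 min, stored at −80 °C) was diluted 1:3 in RPMI-1640 and incubated with the nucleotide at 37 °C. Samples were acid-quenched (0.6 M HCl), spun, neutralised with 4 M KOH and freeze-dried. They were run on C18 HPLC with a KH2PO4 pH 4.5/acetonitrile gradient. t1/2 came from the change in peak integration over time.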

P2Y purinoceptor 4 = P2Y purinoceptor 4 (Homo sapiens, UniProt P51582); assay: Agonist activity at human P2Y4 receptor expressed in human 1321N1 cells assessed as increase in intracellular calcium concentration by dual-excitation spectrofluorimetric analysis; assay type: functional, cell-based; how it was run: as §2
P2Y purinoceptor 2 = P2Y purinoceptor 2 (Homo sapiens, UniProt P41231); assay: Agonist activity at human P2Y2 receptor expressed in human 1321N1 cells assessed as increase in intracellular calcium concentration by dual-excitation spectrofluorimetric analysis; assay type: functional, cell-based; how it was run: as §2
Chain of P2Y purinoceptor 2 (P41231 whole entry): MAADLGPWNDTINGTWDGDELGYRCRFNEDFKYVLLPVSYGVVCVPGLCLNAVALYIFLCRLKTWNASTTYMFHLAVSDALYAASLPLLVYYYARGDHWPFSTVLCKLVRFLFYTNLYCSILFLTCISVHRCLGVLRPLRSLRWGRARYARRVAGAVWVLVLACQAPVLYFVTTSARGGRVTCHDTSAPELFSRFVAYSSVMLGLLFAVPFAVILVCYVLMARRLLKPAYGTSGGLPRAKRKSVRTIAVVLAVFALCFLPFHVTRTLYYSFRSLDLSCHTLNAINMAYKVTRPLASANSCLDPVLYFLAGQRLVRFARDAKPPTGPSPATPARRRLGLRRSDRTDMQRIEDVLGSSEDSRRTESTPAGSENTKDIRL

T1 sequence (P49652 whole entry): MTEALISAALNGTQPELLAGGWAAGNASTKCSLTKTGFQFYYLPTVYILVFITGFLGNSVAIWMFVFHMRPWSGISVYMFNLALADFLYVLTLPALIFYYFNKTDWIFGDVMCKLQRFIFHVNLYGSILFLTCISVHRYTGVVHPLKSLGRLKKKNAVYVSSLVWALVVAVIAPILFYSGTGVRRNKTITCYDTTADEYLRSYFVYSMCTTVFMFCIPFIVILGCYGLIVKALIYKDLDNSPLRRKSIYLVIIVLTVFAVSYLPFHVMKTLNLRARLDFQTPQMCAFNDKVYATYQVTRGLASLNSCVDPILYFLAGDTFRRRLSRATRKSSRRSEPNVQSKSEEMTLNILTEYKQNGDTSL
Chain of P2Y purinoceptor 6 (Q63371 whole entry): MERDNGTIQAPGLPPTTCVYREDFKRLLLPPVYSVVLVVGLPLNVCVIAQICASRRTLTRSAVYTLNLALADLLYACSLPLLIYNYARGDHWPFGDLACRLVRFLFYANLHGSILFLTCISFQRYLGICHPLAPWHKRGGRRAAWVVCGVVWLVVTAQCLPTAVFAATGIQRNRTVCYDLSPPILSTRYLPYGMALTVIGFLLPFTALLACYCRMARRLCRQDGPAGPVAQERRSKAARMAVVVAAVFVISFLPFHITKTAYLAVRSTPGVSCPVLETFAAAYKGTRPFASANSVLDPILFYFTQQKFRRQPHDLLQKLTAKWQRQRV
Chain of P2Y purinoceptor 1 (Rattus norvegicus) (P49651 whole entry): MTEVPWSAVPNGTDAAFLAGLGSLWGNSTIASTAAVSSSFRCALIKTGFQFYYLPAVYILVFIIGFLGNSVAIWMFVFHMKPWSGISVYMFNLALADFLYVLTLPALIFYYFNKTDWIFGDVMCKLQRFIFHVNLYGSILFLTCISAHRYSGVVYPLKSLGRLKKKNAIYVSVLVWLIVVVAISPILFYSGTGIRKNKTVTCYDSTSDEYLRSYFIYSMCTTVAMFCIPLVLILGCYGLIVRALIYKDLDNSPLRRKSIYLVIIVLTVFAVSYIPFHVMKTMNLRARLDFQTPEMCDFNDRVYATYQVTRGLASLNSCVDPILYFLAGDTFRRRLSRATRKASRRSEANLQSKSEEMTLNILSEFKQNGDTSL
Chain of P2Y purinoceptor 1 (Rattus norvegicus, UniProt P49651) (P49651 whole entry): as above
Chain of P2Y purinoceptor 4 (P51582 whole entry): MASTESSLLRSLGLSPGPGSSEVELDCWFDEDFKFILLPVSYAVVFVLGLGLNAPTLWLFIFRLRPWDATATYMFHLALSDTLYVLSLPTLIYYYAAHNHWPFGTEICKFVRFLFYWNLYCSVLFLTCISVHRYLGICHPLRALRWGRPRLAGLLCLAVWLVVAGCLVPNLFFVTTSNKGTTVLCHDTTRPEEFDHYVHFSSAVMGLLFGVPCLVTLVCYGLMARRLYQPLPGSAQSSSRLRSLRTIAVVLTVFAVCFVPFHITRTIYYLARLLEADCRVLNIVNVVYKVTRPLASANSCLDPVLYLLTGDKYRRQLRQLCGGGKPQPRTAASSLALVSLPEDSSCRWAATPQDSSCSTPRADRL

pKa [2]: 6.5
SMILES: CSc1nc(N)c2ncn([C@@H]3O[C@H](COP(=O)(O)OP(=O)(O)O)[C@@H](O)[C@H]3O)c2n1

EC50 (P2Y purinoceptor 1 [3]): 28 nM | half-life [4]: 5.9 h | Stability [5]: Unstable | half-life [6]: 1400 h | remaining at 0.2 h (alkaline phosphatase): 40%
SMILES: BP(=O)(OC[C@H]1O[C@@H](n2cnc3c(N)nc(SC)nc32)[C@H](O)[C@@H]1O)OP(=O)(O)OP(=O)(O)O (single isomer, unassigned; diastereomer A) [listing 1 of 2 here]

Activity [8]: 14% | fold change (FC) [9]: 9
SMILES: BP(=O)(OC[C@H]1O[C@@H](n2cnc3c(N)nc(SC)nc32)[C@H](O)[C@@H]1O)OP(=O)(O)OP(=O)(O)O (single isomer, unassigned; diastereomer A) [listing 2 of 2 here]

Activity [8]: 59%
SMILES: BP(=O)(OC[C@H]1O[C@@H](n2cnc3c(N)nc(SC)nc32)[C@H](O)[C@@H]1O)OP(=O)(O)OP(=O)(O)O (single isomer, unassigned; diastereomer B)

Further lines, the compound ahead of its results:

SMILES: BP(=O)(OC[C@H]1O[C@@H](n2cnc3c(N)ncnc32)[C@H](O)[C@@H]1O)OP(=O)(O)CP(=O)(O)O (some centres undefined)
EC50 (P2Y purinoceptor 1 [1]): Not Active

SMILES: BP(=O)(OC[C@H]1O[C@@H](n2cnc3c(N)nc(SC)nc32)[C@H](O)[C@@H]1O)OP(=O)(O)CP(=O)(O)O (single isomer, unassigned; diastereomer A)
Stability (Serum [7]): Stable | EC50 (P2Y purinoceptor 6; 1321-n1): Not Active

SMILES: BP(=O)(OC[C@H]1O[C@@H](n2cnc3c(N)ncnc32)[C@H](O)[C@@H]1O)OP(=O)(O)CP(=O)(O)O (single isomer, unassigned; diastereomer B)
Stability [10]: Stable | half-life [11]: 19 h

SMILES: BP(=O)(OC[C@H]1O[C@@H](n2cnc3c(N)nc(SC)nc32)[C@H](O)[C@@H]1O)OP(=O)(O)CP(=O)(O)O (single isomer, unassigned; diastereomer B)
Stability [10]: Stable | EC50 (P2Y purinoceptor 1 [12]): 17200 nM | half-life [11]: 14.5 h | half-life at 40000 µM [13]: 71.9 h

SMILES: Nc1ncnc2c1ncn2[C@@H]1O[C@H](COP(=O)(O)OP(=O)(O)O)[C@@H](O)[C@H]1O [ADENOSINE DIPHOSPHATE]
EC50 (P2Y purinoceptor 1 [12]): 100 nM

SMILES: Nc1ncnc2c1ncn2[C@@H]1O[C@H](COP(=O)(O)OP(=O)(O)OP(=O)(O)O)[C@@H](O)[C@H]1O [ADENOSINE TRIPHOSPHATE]
t1/2 (Serum [14]): 3.6 h | t1/2 (Serum [7]): 7.7 h

SMILES: O=c1ccn([C@@H]2O[C@H](COP(=O)(O)OP(=O)(O)OP(=O)(O)O)[C@@H](O)[C@H]2O)c(=O)[nH]1 [URIDINE TRIPHOSPHATE]
EC50 (P2Y purinoceptor 4): 480 nM | EC50 (P2Y purinoceptor 2): 640 nM

SMILES: O=c1ccn([C@@H]2O[C@H](COP(=O)(O)OP(=O)(O)O)[C@@H](O)[C@H]2O)c(=O)[nH]1 [URIDINE_DIPHOSPHATE]
EC50 (P2Y purinoceptor 6; read-out: EC50): 200 nM
